Published values collected from several papers.
Compare with care: the assays were run in different laboratories.
Target: SRSF protein kinase 3 (SRPK3, Homo sapiens, UniProt Q9UPE1)

| assay | setting | endpoint | value | Structure (SMILES) |
| --- | --- | --- | --- | --- |
| enzyme activity, inhibitor, radiometric | 1 µM | remaining activity | 114% | Cc1cnc(NC2CCOCC2)nc1-n1cnc(C(=O)NC(CN)c2cc(F)cc(Cl)c2)c1 (centres unmarked) |
| thermal stability, DSF | 10 µM | ΔTm | 0.2 °C | Cn1c2c(Cl)c(Cl)ccc2c2cc[nH]c(=O)c21 |
| enzyme activity, inhibitor | 10 µM | inhibition | 15% | CCN(CC)CCNC(=O)c1c(C)[nH]c(/C=C2\C(=O)Nc3ccc(F)cc32)c1C |
| enzyme activity, inhibitor | 23.5 nM | remaining activity | 96% | Cc1ccc(C(=O)Nc2ccc(CN3CCN(C)CC3)c(C(F)(F)F)c2)cc1C#Cc1cnc2cccnn12 |
| cell-free assay, competition with immobilised ligand | 1 µM | remaining binding | 100% | O=C(NS(=O)(=O)c1ccc(NCC2CCOCC2)c([N+](=O)[O-])c1)c1ccc(N2CCN(Cc3ccc(C(F)(F)F)cc3-c3ccc(Cl)cc3)CC2)cc1Oc1cnc2[nH]ccc2c1 |
| enzyme activity, inhibitor | 0.3 µM | inhibition | -13% | Cc1ccc(Nc2nccc(N(C)c3ccc4c(C)n(C)nc4c3)n2)cc1S(N)(=O)=O |
| cell-free assay, competition with immobilised ligand | 1 µM | remaining binding | 100% | Cc1cc(NC(=O)c2cccc(S(F)(F)(F)(F)F)c2)cc(-n2ccn3nc(-c4cccnc4)cc23)c1 |
| enzyme activity, inhibitor | 1 µM | inhibition | 5% | COc1cc2ncnc(Nc3ccc(Oc4ccccc4)c(C)c3C)c2cc1OC |
| cell-free assay, competition with immobilised ligand | 1 µM | remaining binding | 100% | CC(=O)Nc1c(C(C)=O)c(=O)n(C)c2nc(-c3ccc(Cl)cc3Cl)c(-c3ccc(Cl)cc3)cc12 |
| enzyme activity, inhibitor | 0.3 µM | inhibition | -7% | CNC(=O)c1cc(Oc2ccc(NC(=O)Nc3ccc(Cl)c(C(F)(F)F)c3)cc2)ccn1 |
| thermal stability, DSF | 10 µM | ΔTm | 1.9 °C | Cn1c2c(c3ccc(Cl)c(Cl)c31)C(C#N)C1(CCNCC1)NC2=O (racemic) |
| enzyme activity, inhibitor, radiometric | 1 µM | remaining activity | 97% | CC(C)(C)c1nc2c(s1)c1nc(N)ncc1c1ccc(NS(=O)(=O)c3c(F)cccc3F)c(F)c12 |
| enzyme activity, inhibitor | 10 µM | remaining activity | 77% | CCCOc1ccc(OC)c(F)c1C(=O)c1ccc(C(=O)N[C@@H]2CNC[C@H]2NC(=O)c2ccc3[nH]ncc3c2)cc1 |
| cell-free assay, competition with immobilised ligand | 1 µM | remaining binding | 100% | COc1cc(-c2cn(C3CCc4c(F)cccc4N(CC(F)(F)F)C3=O)nn2)ccc1-n1cnc(C)c1 (centres unmarked) |
| cell-free assay, inhibitor | 20 µM | remaining signal | 88% | Nc1ncnc2occ(-c3ccc(NC(=O)Nc4cc(C(F)(F)F)ccc4F)cc3)c12 |
| thermal stability, DSF | 10 µM | ΔTm | 0.3 °C | Cn1c2c(Cl)c(Cl)ccc2c2cc(N)[nH]c(=O)c21 |
| cell-free assay, competition with immobilised ligand | 1 µM | remaining binding | 100% | Cc1cc(-n2nc(Cc3cc(F)cc(C(F)(F)F)c3)nc2C)ccc1C(N)=O |
| enzyme activity, inhibitor | 1 µM | inhibition | -3% | CN1CC(Oc2cnc(C#N)cc2-c2ccn3nc(NC(=O)C4CC4)cc3c2)C1 |
| cell-free assay, competition with immobilised ligand | 1 µM | remaining binding | 89% | CNCc1ccccc1-c1csc([C@H](C)Nc2nc(C)nc3cc(OC)c(OC)cc23)c1 |
| enzyme activity, inhibitor | 10 µM | remaining activity | 111% | CCN(CC)c1ccc(C2=NNC(=O)CC2C)cc1[N+](=O)[O-] (centres unmarked) |
